Experimental data reported in paper PMC9063861 (RSC Advances, 2019).

Experiments:
[1] = biological target: T1, Horseradish peroxidase (HRP) (Armoracia rusticana, UniProt P00433); assay: Kinetics of the oxidation of flavones catalyzed by HRP; assay type: biochemical
T1 sequence (P00433 31-338 limits assumed): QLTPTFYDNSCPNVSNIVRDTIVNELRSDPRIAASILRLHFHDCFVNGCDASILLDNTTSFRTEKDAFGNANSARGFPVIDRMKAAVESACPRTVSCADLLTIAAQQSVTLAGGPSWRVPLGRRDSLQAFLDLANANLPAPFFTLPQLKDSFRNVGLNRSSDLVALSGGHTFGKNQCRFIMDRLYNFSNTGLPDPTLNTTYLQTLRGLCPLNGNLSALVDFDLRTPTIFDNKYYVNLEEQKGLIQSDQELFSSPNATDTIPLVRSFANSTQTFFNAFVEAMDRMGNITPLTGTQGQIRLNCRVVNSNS
Method in brief: (§1)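 Horseradish peroxidase, >250 U mg−1. Oxidation products were quantified by LC-MS/MS using ESI in negative mode with multiple reaction monitoring. The mobile phase was acetonitrile–0.1% formic acid (aq) at 450 μL min−1. Nitrogen served as curtain and collision gas, at 13 and 6 psi respectively.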

[2] = biological target: Laccase from Trametes versicolor; assay: Kinetics of the oxidation of flavones catalyzed by laccase; assay type: biochemical
Method in brief: as §1, with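 “Laccase from Trametes versicolor, 120” for “Horseradish peroxidase, >250”, “g−1.” for “mg−1.”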

| SMILES | kinetic model of oxidation by HRP [1] | K m ([1]; formation of the named product) | n (Hill kinetic model) ([1]; formation of the named product) | kinetic model of oxidation by laccase [2] | K m ([2]; formation of the named product) | Ki ([2]; read-out: Ki (inhibitory effect on laccase)) |
| --- | --- | --- | --- | --- | --- | --- |
| O=c1cc(-c2ccc(O)cc2)oc2cc(O)cc(O)c12 [compound 1, apigenin] | Hill kinetic model | 163.5 µM | 2.944 |  |  |  |
| O=c1c(O)c(-c2ccc(O)cc2)oc2cc(O)cc(O)c12 [compound 5, kaempferol] |  |  |  | substrate inhibition kinetic model | 8.288 ± 0.401 mM | 1.66 mM |
| O=C1C[C@@H](c2ccc(O)cc2)Oc2cc(O)cc(O)c21 [compound 8, naringenin] | substrate inhibition kinetics |  |  |  |  |  |
| O=c1c(-c2ccc(O)cc2)coc2cc(O)ccc12 [compound 10, daidzein] | Hill kinetic model |  |  | Hill-kinetic model |  |  |
| O=C(/C=C/c1ccc(O)cc1)c1ccc(O)cc1O [compound 12, isoliquiritigenin] | substrate inhibition kinetics |  |  | Hill-kinetic model |  |  |
